Experimental data collected from several papers.
Target: RAC-gamma serine/threonine-protein kinase (AKT3, Homo sapiens, UniProt Q9Y243)

Compound | observed | mode | method | tested at | measurement | value
Cc1ccc(C(=O)Nc2ccc(CN3CCN(C)CC3)c(C(F)(F)F)c2)cc1C#Cc1cnc2cccnn12 | enzyme activity | inhibitor |  | 23.5 nM | remaining activity | 100%
CO[C@@H](C)c1c(Nc2ccc([C@H](N(C)C(=O)C3CCS(=O)(=O)CC3)C(F)(F)F)cc2)cnc2cc(Cl)nn12 | cell-free assay |  | competition with immobilised ligand | 1 µM | remaining binding | 100%
COc1cc(Nc2c(C#N)cnc3cc(OCCCN4CCN(C)CC4)c(OC)cc23)c(Cl)cc1Cl | cell-free assay |  |  | 0.5 µM | remaining signal | 90.7%
CCCS(=O)(=O)Nc1ccc(F)c(C(=O)c2c[nH]c3ncc(-c4ccc(Cl)cc4)cc23)c1F | enzyme activity | inhibitor |  | 1 µM | inhibition | < 10%
CS(=O)(=O)N1CCCC(NC(=O)[C@H](CCC2CCCCC2)NC(=O)c2ccc(CNC(=O)c3cnc4ccccn34)cc2)C1 (some centres unmarked) | cell-free assay |  | competition with immobilised ligand | 0.1 µM | remaining binding | 100%
CCCOc1ccc(OC)c(F)c1C(=O)c1ccc(C(=O)N[C@@H]2CNC[C@H]2NC(=O)c2ccc3[nH]ncc3c2)cc1 | enzyme activity | inhibitor |  | 0.75 µM | remaining activity | 39%
COc1cc2ncnc(Nc3ccc(Oc4ccccc4)c(C)c3C)c2cc1OC | enzyme activity | inhibitor |  | 1 µM | inhibition | 1%
CNC(=O)c1cc(Oc2ccc(NC(=O)Nc3ccc(Cl)c(C(F)(F)F)c3)cc2)ccn1 | enzyme activity | inhibitor |  | 0.3 µM | inhibition | -4%
Cn1c2c(c3ccc(Cl)c(Cl)c31)C(C#N)C(C)(C)NC2=O (centres unmarked) | thermal stability |  | DSF | 10 µM | ΔTm | -0.2 °C
Cn1cc(Cl)c2c(Oc3c(F)cc(Nc4cc(Cl)nc(N)n4)cc3F)ccnc21 | cell-free assay |  | competition with immobilised ligand | 0.1 µM | remaining binding | 98%
CCC1(CC)NC(=O)c2c(c3ccc(Cl)c(Cl)c3n2C)C1C#N (centres unmarked) | thermal stability |  | DSF | 10 µM | ΔTm | 0.1 °C
CC(C)(O)[C@H]1CC[C@H](Nc2ccc3ncc(-c4cccc(C(F)(F)F)c4)n3n2)CC1 | enzyme activity | inhibitor |  | 1 µM | remaining activity | 96.5%
CC(C)(C)c1nc2c(s1)c1nc(N)ncc1c1ccc(NS(=O)(=O)c3c(F)cccc3F)c(F)c12 | enzyme activity | inhibitor | radiometric | 1 µM | remaining activity | 89%
CN(C)CC#Cc1ccc(OCCCc2sc(N3CCc4cccc(C(=O)Nc5nc6ccccc6s5)c4C3)nc2C(=O)O)c(F)c1 | cell-free assay |  | competition with immobilised ligand | 1 µM | remaining binding | 100%
N#CC1c2c([nH]c3c(Cl)c(Cl)ccc23)C(=O)NC12CCCCC2 (racemic) | thermal stability |  | DSF | 10 µM | ΔTm | -0.7 °C
Cc1ccc(C(=O)NCc2ccsc2)cc1C#Cc1cn(C(C)C)c2ncnc(N)c12 | enzyme activity | inhibitor |  | 1 µM | activity vs control | 79%

Compound | observed | mode | method | tested at | measurement | value
Cc1cc(NC(=O)c2cccc(S(F)(F)(F)(F)F)c2)cc(-n2ccn3nc(-c4cccnc4)cc23)c1 | cell-free assay |  | competition with immobilised ligand | 1 µM | remaining binding | 100%
O=C(Nc1cnn(-c2csc(C(=O)NC3COC3)c2)c1)Nc1ccccc1Cl | enzyme activity | inhibitor |  | 5 µM | remaining activity | 87.3%
O=c1nc(-c2ccccn2)sc2ccccc12 | binding |  | competition with immobilised ligand | 1 µM | remaining binding | 100%
CC1(C)NC(=O)c2[nH]c3c(Cl)c(Cl)ccc3c2C1C#N (centres unmarked) | thermal stability |  | DSF | 10 µM | ΔTm | 0 °C
C#Cc1cccc(Nc2ncnc3cc(OCCOC)c(OCCOC)cc23)c1 | cell-free assay |  |  | 0.5 µM | remaining signal | 74.6%
O=C(Nc1cnn(-c2csc(C(=O)NC3COC3)c2)c1)Nc1c(F)cccc1Cl | enzyme activity | inhibitor |  | 5 µM | remaining activity | 97.6%
CN1CCC2(CC1)NC(=O)c1c(c3ccc(Cl)c(Cl)c3n1C)C2C#N (racemic) | thermal stability |  | DSF | 10 µM | ΔTm | 0 °C
Nc1ncnc2occ(-c3ccc(NC(=O)Nc4cc(C(F)(F)F)ccc4F)cc3)c12 | cell-free assay | inhibitor |  | 20 µM | remaining signal | 85%
CCN(CC)CCNC(=O)c1c(C)[nH]c(/C=C2\C(=O)Nc3ccc(F)cc32)c1C | cell-free assay |  |  | 0.5 µM | remaining signal | 71.7%
CCN1CCC2(CC1)NC(=O)c1c(c3ccc(Cl)c(Cl)c3n1C)C2C#N (racemic) | thermal stability |  | DSF | 10 µM | ΔTm | -0.2 °C
COc1cc(F)ccc1-c1ncnc(Nc2cccc(C[S@](C)(=N)=O)c2)n1 | enzyme activity | inhibitor |  | 10 µM | activity vs control | 100%
Cc1c(NC(=O)c2cc(C(N)=O)nc3cc(F)ccc23)c(C(F)(F)F)nn1Cc1ccc(C#N)cc1 | cell-free assay |  | competition with immobilised ligand | 1 µM | remaining binding | 81%
O=C1Nc2ccc(Cl)cc2C1=Cc1cc(Cl)c(O)c(Cl)c1 | cell-free assay |  |  | 0.5 µM | remaining signal | 96.9%
Cn1c2c(c3ccc(Cl)c(Cl)c31)C(C#N)C1(CCOCC1)NC2=O (centres unmarked) | thermal stability |  | DSF | 10 µM | ΔTm | -0.1 °C
CN(c1ccnc(CNc2nc(Nc3ccc4c(c3)CC(=O)N4)ncc2C(F)(F)F)n1)S(C)(=O)=O | cell-free assay |  | competition with immobilised ligand | 1 µM | remaining binding | 100%
CCN(CC)c1ccc(C2=NNC(=O)CC2C)cc1[N+](=O)[O-] (centres unmarked) | enzyme activity | inhibitor |  | 10 µM | remaining activity | 91%
